How the values were obtained:
[1] = Cytotoxicity against human KB cells assessed as inhibition of cell proliferation at 10 uM after 72 hrs by cell titer 96 aqueous one solution based assay; format: functional
Summary of the method: (§1)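 KB cells in D-MEM with 10% FCS and antibiotics/fungizone under 5% CO2. 600 cells/well treated 24 h after seeding, 1% DMSO final, against DMSO controls. After 72 h, CellTiter 96 AQueous One for 3 h at 37 °C, absorbance 490 nm. Inhibition = [1 − (OD490 treated/OD490 control)] × 100, triplicate; mean ± SE.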

[2] = Cytotoxicity against human KB cells assessed as inhibition of cell proliferation at 1 uM after 72 hrs by cell titer 96 aqueous one solution based assay; format: functional; summary of the method: as §1
[3] = Antiproliferative activity against human KB cells after 72 hrs by cell titer 96 aqueous one solution based assay; format: functional
Summary of the method: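 KB cells (NCI origin) in D-MEM with 10% fetal calf serum, penicillin, streptomycin and fungizone under 5% CO2. 600 cells/well, dosed 24 h after plating from DMSO stocks (1% DMSO final; DMSO-only controls). 72 h exposure, then CellTiter 96 AQueous One for 3 h at 37 °C, A490. IC50 (50% inhibition) from 5 nM–100 μM in separate duplicate experiments.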

[4] = Antiproliferative activity against human HCT116 cells after 72 hrs by cell titer 96 aqueous one solution based assay; format: functional; conditions: HCT-116, 72 h
[5] = Antiproliferative activity against human HL60 cells after 72 hrs by cell titer 96 aqueous one solution based assay; format: functional; conditions: HL-60, 72 h
[6] = Antiproliferative activity against human MRC5 cells after 72 hrs by cell titer 96 aqueous one solution based assay; conditions: MRC5, 72 h
[7] = Antiproliferative activity against human HCT116 cells at 1 to 10 uM after 72 hrs by cell titer 96 aqueous one solution based assay relative to control; format: functional, HCT-116
[8] = Antiproliferative activity against human HL60 cells at 1 to 10 uM after 72 hrs by cell titer 96 aqueous one solution based assay relative to control; format: functional, HL-60
[9] = Antiproliferative activity against human MRC5 cells at 1 to 10 uM after 72 hrs by cell titer 96 aqueous one solution based assay relative to control; conditions: mrc5, 72 h
[10] = Antiproliferative activity against mouse B16F10 cells after 72 hrs by neutral red staining based assay; format: functional, cell-based; conditions: B16-F10, 72 h
Summary of the method: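 Murine B16F10 (ATCC) in DMEM with pyruvate, 10% FBS, 2% glutamine, 1% pen-strep, 37 °C, 5% CO2. 20 000 cells/well dosed 24 h later (1% DMSO final). After 72 h, PBS rinse, neutral red 40 μg/mL for 3 h at 37 °C, destain with acetic acid/EtOH/H2O 1:50:49 for 30 min at RT, A540. IC50 over 10 ng/mL–10 μg/mL, separate duplicates.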

[11] = Antiproliferative activity against mouse B16F10 cells at 1 to 10 uM after 72 hrs by neutral red staining based assay relative to control; format: functional, B16-F10
Summary of the method: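 B16F10 cells in supplemented DMEM at 37 °C, 5% CO2, 20 000/well, treated 24 h after plating with 1% DMSO final. After 72 h exposure, neutral red uptake (40 μg/mL, 3 h, 37 °C), acid-ethanol destain, absorbance 540 nm. Inhibition = [1 − (OD540 treated/OD540 control)] × 100 from triplicate experiments.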

[12] = Antiproliferative activity against human MDA435 cells after 72 hrs by cell titer 96 aqueous one solution based assay; format: functional; conditions: MDA-MB-435, 72 h
[13] = Antiproliferative activity against human MDA435 cells at 1 to 10 uM after 72 hrs by cell titer 96 aqueous one solution based assay relative to control; format: functional, MDA-MB-435

SMILES	inhibition at 10 µM [1] [%]	inhibition at 1 µM [2] [%]	IC50 [3] [nM]	IC50 [4] [nM]	IC50 [5] [nM]	IC50 [6] [nM]	Activity [7] [%]	Activity [8] [%]	Activity [9] [%]	IC50 [10] [nM]	Activity [11] [%]	IC50 [12] [nM]	Activity [13] [%]
CC[C@H]1C=CCC[C@@]2(C[C@@H]3CC[C@@H]4C[C@]5(CCC[C@@H](C)O5)NC(=[N+]43)N2)O1	84	0	–	–	–	–	–	–	–	–	–	–	–
CC[C@H]1C=CCC[C@@]2(C[C@@H]3CC[C@@H]4[C@H](C(=O)OCCCCCCCCCCCCCCCC(=O)O)[C@]5(CCC[C@@H](C)O5)NC(=[N+]34)N2)O1	97	85	500 to 600	–	–	–	–	–	–	–	–	–	–
CCCCCCC[C@@H]1N=C(N)N2CCCC2=C1C(=O)OCCCCNC(=N)N	100	80	100 to 200	–	–	–	–	–	–	–	–	–	–
CCCCCCCC[C@@H]1N=C(N)N2CCCC2=C1C(=O)OCCCCNC(=N)N	100	86	300	3400 to 4200	8000 to 9100	3600 to 4100	100	100	100	–	–	–	–
CC[C@H]1C=CCC[C@@]2(C[C@@H]3CC[C@@H]4[C@H](C(=O)OCCCCCCCCCCCCCCCCCC(=O)N(CCCN)CCCC(N)=O)[C@]5(CCC[C@@H](C)O5)NC(=[N+]34)N2)O1	100	100	50 to 70	–	–	–	–	–	–	800 to 850	100	–	–
CCCCCCCCC[C@@H]1N=C(N)N2CCCC2=C1C(=O)OCCCCNC(=N)N	100	97	30	–	–	–	–	–	–	–	–	–	–
CCCCCCC[C@@H]1N=C(N)N2CCCC2=C1C(=O)O	96	61	6700 to 7700	9900	3800 to 7100	–	100	100	–	–	–	9300 to 11000	100
CC[C@H]1C=CCC[C@@]2(C[C@@H]3CC[C@@H]4[C@H](C(=O)OCCCCCCCCCCCCCCCC(=O)O)[C@]5(CCCCO5)NC(=[N+]34)N2)O1	95	80	500 to 600	–	–	–	–	–	–	–	–	–	–
CCCCCCCCCc1nc(N)[n+]2c(c1C(=O)OCCCCNC(=N)N)CCC2	98	89	100	3400 to 3500	3600 to 5400	3400 to 3900	100	100	100	–	–	–	–
CCCCCCCCCc1cc2[n+](c(N)n1)CCC2	99	82	200 to 400	740 to 840	1300	550 to 600	100	100	100	–	–	320 to 860	100
CCCCCCCCC[C@@H]1N=C(N)N2CCCC2=C1C(=O)O	72	0	–	–	–	–	–	–	–	–	–	–	–
CC[C@H]1C=CCC[C@@]2(C[C@@H]3CC[C@@H]4[C@H](C(=O)OCCCCCCCCCCCCCCCCC(=O)N(CCCN)CC(O)CCN)[C@]5(CCC[C@@H](C)O5)NC(=[N+]34)N2)O1 (stereo not given in full)	100	96	5 to 20	20 to 50	10 to 30	–	100	100	–	200	100	40 to 70	100
CC[C@H]1C=CCC[C@@]2(C[C@@H]3CC[C@@H]4[C@H](C(=O)OCCCCCCCCCCCCCCCC(=O)N(CCCN)CC(O)CCN)[C@]5(CCC[C@@H](C)O5)NC(=[N+]34)N2)O1 (stereo not given in full)	99	100	5	7	4 to 6	–	100	100	–	200	100	9 to 15	100
CC[C@H]1C=CCC[C@@]2(C[C@@H]3CC[C@@H]4[C@H](C(=O)OCCCCCCCCCCCCCCC(=O)N(CCCN)CC(O)CCN)[C@]5(CCC[C@@H](C)O5)NC(=[N+]34)N2)O1 (stereo not given in full)	100	89	300	3100 to 3400	5000 to 5400	3200 to 3400	100	100	100	–	–	–	–
